SMILES strings stand for the structures.

This series can be described thus: Toxicity liver stage against HepG2, at 10uM. Format: cell-based. Also on record: test concentration 10 uM, cell line HepG2-A16-CD81EGFP. Particulars: human, HepG2-A16-CD81EGFP cells; read-out: INHIBITION
A digest of the protocol:
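Uninfected HepG2-A16-CD81EGFP cells, 3 × 10^3 per well, 1536-well, plated on prespotted compound at 10 μM final, parasite-free screening media added to match infected plates; puromycin 10 μM positive, DMSO 0.5% negative; run in parallel with 48 h PbLuc assay at 37 °C, 5% CO2; viability by CellTiter-Glo luminescence, normalized to controls.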
As to `O=C1c2c(O)cc(O)cc2O[C@@H](c2ccc(O)cc2)[C@@H]1O`, the cytotoxicity at 10 µM was -0.639%.
Take `CCOC(=O)CCn1cnc2onc(-c3ccc(OC)cc3)c2c1=O`: the cytotoxicity at 10 µM stood at 18.8%.
As for `N#Cc1nc(COc2ccc3c(c2)OCO3)oc1NC1CCCCC1`, the cytotoxicity at 10 µM is -41.4%.
`Cc1cnc2c(c1NCc1cccnc1)c(=O)n(C)c(=O)n2C`: the cytotoxicity at 10 µM is -2.02%.
Consider `O=C(NCC1CCN(c2ncccn2)CC1)c1cnccn1`, for which the cytotoxicity at 10 µM worked out at 2.84%.
For `O=S(=O)(NCC(O)c1ccc(C(F)(F)F)cc1)C1CC1` (configuration not stated) the value was -6.9%; for `O=C(Cc1cccs1)Nc1cnn(C2CCOCC2)c1`, -0.779%.
For `COCC1c2nnn(CC3CC3)c2CCN1C(=O)c1sccc1C` (configuration not stated) the value was -147%; for `Cc1ccccc1CN1CCCC1c1cccc(Nc2nccs2)n1` (configuration not stated), 13.3%.
In the case of `Cc1cc(C2CCCCN2C(=O)c2ccsc2)nc2nccn12` (configuration not stated), the cytotoxicity at 10 µM is -11.8%.
In the case of `Fc1ccc(Cc2cccc(C3CCN(C4CCOCC4)CC3)n2)cc1`, the cytotoxicity at 10 µM is 4.3%.
As for `Cc1nccn1-c1nccnc1C1CCN(Cc2ccc(F)cc2)CC1`, the cytotoxicity at 10 µM was -5.43%.
`NCCn1nc(C2CCN(Cc3ccc(Cl)c(Cl)c3)C2)c2nccnc21` (configuration not stated): the cytotoxicity at 10 µM is 27.7%.
For `CC(c1ccccc1F)N(CC(N)=O)C1CC1` (configuration not stated) the value was -46.3%; for `CCc1ccc(C(=O)N2CCC(N(C)C(=O)OC(C)(C)C)C2)o1` (configuration not stated), -48%; for `COc1ccncc1NCc1ccsc1`, 19%.
As for `Cc1noc(C)c1CN1CCN(Cc2nc(C3CC3)no2)CC1`, the cytotoxicity at 10 µM stood at 31.4%.
Consider `Cc1cccc(CN(Cc2ccccn2)Cc2ncc(C(C)(C)C)o2)c1`, for which the cytotoxicity at 10 µM is 3.49%.
As to `CC(C)c1ccc(/C=C/CC(=O)NC2CCS(=O)(=O)CC2)cc1`, the cytotoxicity at 10 µM was 5.5%.
In the case of `CN1CCOC(CNCCOc2ccc(C#N)cc2)C1` (configuration not stated), the cytotoxicity at 10 µM turned out to be 9.34%.
For `COCCCSc1ccc(NCc2ccc(C)cn2)cc1` the value was 15.8%; for `CN(C(=O)CCC(F)(F)F)c1cccc2ncccc12`, 1.9%.
With `CC(NC(=O)CSCC(N)=O)c1ccccc1Oc1ccccc1` (configuration not stated), the cytotoxicity at 10 µM is 4.84%.
In the case of `Cc1nc(N2CCC3(CCOC3)C2)c2cc[nH]c2n1` (configuration not stated), the cytotoxicity at 10 µM is -2.95%.
For `Cc1cnn(Cc2cc(F)ccc2F)c1NC(=O)C1CCOCC1` the value was -0.303%.
As to `CC(C)CC(=O)NCc1cccc(OCCN(C)C2CCOCC2)c1`, the cytotoxicity at 10 µM was determined as 11.5%.
Turning to `NC(=O)C1CCN(Cc2cc3c(cc2Br)OCCO3)C1` (configuration not stated), the cytotoxicity at 10 µM worked out at 0.641%.
Regarding `CCc1nc(C2CCCN2Cc2nc(C(C)(C)C)no2)no1` (configuration not stated), the cytotoxicity at 10 µM came to 12.9%.
Take `Cc1c(C(C)NC(=O)N2CCN(C3CCCC3)CC2)cnn1C` (configuration not stated): the cytotoxicity at 10 µM came out at 3.02%.
For `CN1CCC(CN(C)S(=O)(=O)CC2CCCCC2)CC1` the value was 0.304%; for `c1cncc(-c2nnc(C3(c4ccc5c(c4)OCO5)CCOCC3)o2)c1`, 4.02%; for `Cc1ccc(OCC(O)COC2CCOCC2)c(Cl)c1` (configuration not stated), -5.27%.
For `CC(=O)N1CCCC(C(=O)N2CCN(Cc3cc(C)on3)CC2)C1` (configuration not stated) the value was -52.2%; for `Cc1ccc(C(=O)NC2CCN(Cc3noc(CC(C)C)n3)CC2)s1`, -15.2%; for `CN(C)Cc1cncc2c1CCN(CC(=O)N(C)C)C2`, -99.4%.
`CC(C)Nc1nc(-c2ccccc2)nc2c1CCN(C(=O)CC#N)CC2`: the cytotoxicity at 10 µM is -104%.
As for `O=C(N[C@@H]1CN(Cc2ccoc2)C[C@@H]2CCCO[C@@H]21)C1CCC1`, the cytotoxicity at 10 µM is -95.8%.
In the case of `CNC(=O)N1CCc2nc(C(=O)NCc3cccc(OC)c3)sc2CC1`, the cytotoxicity at 10 µM was -84.2%.
As for `Cn1cccc1C(=O)N1CCC2(CC1)CN(c1ccsc1)C(=O)CO2`, the cytotoxicity at 10 µM is -76.9%.
Consider `COc1cc(N2C[C@@H]3COC[C@]3(COc3ccc(C#N)cn3)C2)ncn1`, for which the cytotoxicity at 10 µM was 32.2%.
With `Cc1cccn2c(CC(=O)N3CCC(CCn4cccn4)CC3)cnc12`, the cytotoxicity at 10 µM is -53.1%.
For `Nc1nc2c(c(N3CCN(C(=O)c4cccs4)CC3)n1)CCCC2` the value was 7.9%.
As to `Clc1cc(N2CCN3CCCCC3C2)nc2[nH]ccc12` (configuration not stated), the cytotoxicity at 10 µM was -9.74%.
As to `Cc1cncc(C(=O)N2C[C@@H](C(=O)O)[C@H](C(C)C)C2)c1`, the cytotoxicity at 10 µM is -4.31%.
Regarding `CCC[C@H]1CN(S(=O)(=O)c2ccc(-c3c(C)noc3C)s2)C[C@@H]1N`, the cytotoxicity at 10 µM turned out to be 8.4%.
Regarding `O=S(=O)(NCc1ccccc1)N1CCCN(c2ccncc2)CC1`, the cytotoxicity at 10 µM was -11%.
Turning to `Cc1cnc(N2CCCC(c3ccccc3)C2)nc1-c1ccnn1C` (configuration not stated), the cytotoxicity at 10 µM is -1.18%.
With `COC(=O)c1cc(CN2CCN(c3ncccc3C)CC2)ccc1O`, the cytotoxicity at 10 µM is -0.503%.
With `COc1ccnc(CN(C)C(=O)CSc2nnc(N)s2)c1`, the cytotoxicity at 10 µM came out at 3.94%.
For `COc1ccc(C(=O)C2CCCN(CCc3ccccc3)C2)c(OC)c1` (configuration not stated), the cytotoxicity at 10 µM is 7.8%.
Turning to `CN(C)CC(Nc1nc(N)nc2c1CCNCC2)c1ccccc1` (configuration not stated), the cytotoxicity at 10 µM was -2.92%.
For `Cc1ccsc1CN1CCC(n2cc(C(O)c3ccccc3)nn2)CC1` (configuration not stated), the cytotoxicity at 10 µM amounted to 8.69%.
On to `Cc1nn(CCO)cc1CN1CCCC1c1nc2c(C)cccc2[nH]1` (configuration not stated), for which the cytotoxicity at 10 µM came to 3.83%.
In the case of `O=C1NCCCC12CCN(Cc1ccc(SC3CCCCC3)o1)C2` (configuration not stated), the cytotoxicity at 10 µM was -3.33%.
As for `CSc1cccc(CN(C)C(=O)Nc2nc(C)n(C)n2)c1`, the cytotoxicity at 10 µM came to 2.78%.
Regarding `COc1cccc(Cn2ncnc2CCC(C)N2CCN(C)CC2)c1` (configuration not stated), the cytotoxicity at 10 µM is -4.05%.
As for `CCOC(=O)CC(NC(=O)c1cn(Cc2ccccc2F)nn1)C(C)C` (configuration not stated), the cytotoxicity at 10 µM was -0.99%.
For `c1ccc(C(CC2CN(Cc3c[nH]cn3)CCO2)c2ccccc2)cc1` (configuration not stated) the value was -5.54%; for `C[C@@H]1CN(CC(C)(C)N2CCCCC2)CC[C@@]1(O)C1CC1`, -4.6%; for `CC(C)(C)c1nccc(C2(c3ccccc3Cl)CCNCC2)n1`, -1.15%.
For `CCCn1cc(-c2ccnc(NC3CCCc4ccccc43)n2)c(C)n1` (configuration not stated) the value was 81.4%; for `CC(=O)c1ccn(CC(=O)Nc2nn(CC3CC3)c3ccccc23)n1`, 9.34%.
`CCn1ccnc1CN1CCC(CCC(=O)Nc2ccccc2Cl)CC1`: the cytotoxicity at 10 µM is -26.5%.
In the case of `NC(=O)c1ccc(CNC(=O)Nc2cn[nH]c2)cc1`, the cytotoxicity at 10 µM is -20.4%.
As for `Cc1nn(C)c(C)c1C1CCCN1Cc1cccc(OCC(N)=O)c1` (configuration not stated), the cytotoxicity at 10 µM is -0.192%.
For the compound `Cc1cccc(C(=O)N2CC[C@]3(C[C@H](OCc4ccccn4)CO3)C2)c1`, the cytotoxicity at 10 µM is -70.9%.
For `COc1ccc(CN2CCCC3(CCN(c4ccsc4)C3=O)C2)cc1` (configuration not stated), the cytotoxicity at 10 µM was 6.92%.
For `c1ccc2c(c1)C(NC1CCCC1)CC21CCNCC1` (configuration not stated) the value was -120%.
For the compound `CN(C)C(=O)CN1CCC2(CCCN(Cc3cccnc3)C2)C1=O` (configuration not stated), the cytotoxicity at 10 µM is -103%.
As to `CC(C)CN1C(=O)C2(CCN(CC3CCOCC3)C2)c2ccccc21` (configuration not stated), the cytotoxicity at 10 µM is -71.2%.
As to `COCCN1CCc2cc(C(=O)NC(C)C)c(NCC3CC3)nc2CC1`, the cytotoxicity at 10 µM is 3.22%.
With `Cn1cccc1C(=O)N1CCC2(CCN2c2ncccn2)C1` (configuration not stated), the cytotoxicity at 10 µM stood at 10.7%.
